Screens from PubChem.
Only some compounds are listed: those with a hit (about 3.4% of all), similar ones and a draw of the others.
rRNA inh HTS = inhibitors of bacterial rRNA selective over humanized ribosomes; E. coli WT GFP vs humanized-ribosome RFP mutants, fluorescence, 24 h; stronger effect = lower value; DMSO median 0, no signal -100; GFP signal change (wild-type ribosome), % (no concentration beside the values); 350,000 compounds, 1.6% hits;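 active means significant combined selectivity score with lowered wild-type GFP, culture density cut under 30%, mutant RFP and density less affected; inactive means any of these conditions unmet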
E-selectin induc = E-selectin induction on HUVECs; P16581; HUVEC E-selectin immunofluorescence imaging; normalized: neutral wells 0, TNF-alpha wells 100; activation, % at 7.58 µM; 260,000 compounds, 0.37% hits;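 active means mean E-selectin-positive cell signal at least 10% of the positive control, reached in at least 60% of replicates, without over 20% cell loss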
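Assay system: HUVEC primary endothelial cells. Input: 3,000 HUVEC seeded per well. Doses: one compound dose added by pin transfer. Read-out basis: % PE-positive cells. Benchmarks: TNF-alpha high, DMSO low. Detection: immunofluorescence imaging. Buffer or medium: EGM-2, gelatin.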
S100A4 inh HTS = inhibitors of human S100A4 binding to myosin IIA peptide | 360,000 compounds, 0.14% hits | AID 652163 | P26447 | S100A4/TAMRA-MyoIIA peptide fluorescence polarization | inhibition, % at 10.7 µM;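 active means mean inhibition of at least 70% across replicates, with every replicate also reaching that level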
Target sequence (P26447 whole entry, looked up): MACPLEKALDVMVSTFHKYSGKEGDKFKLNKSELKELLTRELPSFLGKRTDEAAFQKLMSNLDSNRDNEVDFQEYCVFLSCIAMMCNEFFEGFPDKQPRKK
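System – human S100A4 monomer protein, biochemical binding assay · Buffer or medium – Calcium-containing HEPES buffer, pH 7.2 · Timing – 5 min between mix addition and reading · Also added – TAMRA-labelled myosin IIA heavy-chain peptide probe, 5 nM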
MLL AF4-AF9 inh = blocks AF4 peptide binding to human AF9; P42568; AlphaScreen, biotin-AF4 peptide binding to FLAG-AF9; inhibition, % at 10 µM; 350,000 compounds, 0.47% hits;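 active means every replicate reaching a set inhibition limit, whatever the replicate mean, cut at about 25% in these data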;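 further: 0% = plate neutral control median and 100% = total signal loss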
ERAP1 inh = blocks human ERAP1 aminopeptidase activity | recombinant ERAP1, Leu-AMC fluorescence, 60 min | inhibition, % at 10.7 µM | 340,000 compounds, 0.15% hits;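 active means mean replicate inhibition of at least 30%, or all replicates individually reaching that 30% level; inactive means mean below 30% and not every replicate reaching it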;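 further: 0% = neutral control wells and 100% = L-leucinethiol positive control wells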
SIRT5 block = inhibitors of human sirtuin-5 desuccinylase. 330,000 compounds, 1.1% hits. Purified SirT5, succinyl-peptide AMC, trypsin-coupled fluorescence. Q9NXA8. inhibition, % at 15 µM. AID 652115; in the data active means inhibition above about 15%
Target sequence (Q9NXA8 whole entry, looked up): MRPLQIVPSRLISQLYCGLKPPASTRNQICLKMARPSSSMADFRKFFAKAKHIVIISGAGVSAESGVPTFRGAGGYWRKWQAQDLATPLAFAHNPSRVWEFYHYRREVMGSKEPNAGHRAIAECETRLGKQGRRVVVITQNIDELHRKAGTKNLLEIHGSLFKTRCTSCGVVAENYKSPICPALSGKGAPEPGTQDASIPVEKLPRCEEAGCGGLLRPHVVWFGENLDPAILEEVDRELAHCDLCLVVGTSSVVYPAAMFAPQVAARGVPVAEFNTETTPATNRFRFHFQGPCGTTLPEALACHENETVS
* marks the source's active call; other numbers are inactive results; · = no result shown.

SMILES	rRNA inh HTS	E-selectin induc	S100A4 inh HTS	MLL AF4-AF9 inh	ERAP1 inh	SIRT5 block
COc1ccc(C[C@H]2CCn3cc(nn3)COCCNC2=O)cc1	2	·	·	·	·	·
O=C(C1CC1)N1CC[C@@H]2[C@H](CO)Nc3ccc(C#Cc4ccc(F)cc4)cc3[C@@H]21	-4	34*	·	·	·	·
C[C@@H]1CCCCO[C@@H](CN(C)S(C)(=O)=O)[C@@H](C)CN([C@H](C)CO)C(=O)c2cc(NC(=O)CCCN(C)C)ccc2O1	1	49*	-2	-7	-1	0
COCC(=O)Nc1ccc2c(c1)C(=O)N(C)[C@@H]1CC[C@H](CC(=O)NC3CCCC3)O[C@H]1CO2	3	0	·	·	·	·
CCOCCCn1c(=NC(=O)c2ccco2)c(C(=O)OCC)cc2c(=O)n3cccc(C)c3nc21	·	·	-3	1	60*	-40
CC1=C(C(=O)N(C)C)CC(CC(=O)NC2CC2)C(=O)N1CCC1=CCCCC1 (centres undefined)	-1	0	0	-2	-1	4
COc1ccc(-c2csc3ncn(-c4ccccc4OC)c(=O)c23)cc1OC	-26*	0	-2	1	-2	0
c1ccc2c(c1)OCCOCCOCCOCCOCCOc1ccccc1OCCOCCOCCO2	6	0	2	0	-2	9
Cc1ccc(CNC(=O)C2CCCN(S(=O)(=O)N3CC(C)CC(C)C3)C2)cc1 (centres undefined)	9	·	0	1	0	20*
O=C(C[C@H]1CC[C@@H]2[C@H](COC[C@@H](O)CN2Cc2ccc3c(c2)OCO3)O1)N1CCOCC1	5	1	11	0	-1	-4
C[C@H](CO)N1C[C@H](C)[C@@H](CN(C)Cc2cccc(F)c2)Oc2ncc(C#CCc3ccccc3)cc2C1=O	-35*	0	-7	11	1	9
CCN(C(=O)CN1C(=O)NC(c2ccccc2)(c2ccccc2)C1=O)c1ccccc1	1	2	-11	38*	0	-2
CCN1/C(=C/c2ccc3cc(C)cc(C)c3[n+]2CC)Sc2cc(C)ccc21	13	·	16	28*	35*	3
CCCSc1nc2c(cnn2-c2ccccc2)c(=O)n1N	-19*	·	-4	-2	11	3
COc1ccc2c3c([nH]c2c1)[C@H](CO)N(C(=O)CN1CCOCC1)CC31CN(C(=O)NC(C)C)C1	4	0	·	0	·	·
C[C@H](CO)N1C[C@H](C)[C@@H](CN(C)Cc2ccc(Oc3ccccc3)cc2)Oc2ccc(NS(=O)(=O)c3cccs3)cc2C1=O	-4	-5	-7	5	-1	2
COc1ccc(S(=O)(=O)Nc2ccc3c(c2)C(=O)N([C@@H](C)CO)C[C@@H](C)[C@H](CN(C)Cc2ccc(Oc4ccccc4)cc2)O3)cc1	-3	0	1	1	-3	25*
CCN(C[C@@H]1[C@@H](c2ccccc2)[C@H](CO)N1C(C)=O)C(=O)c1ccccn1	1	0	11	-3	1	6
Brc1cccc(Nc2nc(-c3cccnc3)cs2)c1	-13	·	-4	-3	5	-6
Cc1ccc(S(=O)(=O)Nc2ccc3c(c2)C(=O)N([C@@H](C)CO)C[C@@H](C)[C@H](CN(C)S(=O)(=O)c2cccs2)OCCCC[C@H](C)O3)cc1	1	0	-19	-4	-3	8
COc1ccc2c3c([nH]c2c1)[C@@H](CO)N(C(=O)Nc1ccc(F)cc1)CC31CCN(C(=O)Cc2ccccc2)CC1	-2	0	-1	-1	2	8
C[C@@H]1CN([C@@H](C)CO)C(=O)c2cccc(NC(=O)c3nc4ccccc4s3)c2O[C@@H]1CN(C)S(=O)(=O)c1cccs1	-4	0	-3	4	1	3
CCOc1ccc(NC(=O)CN2C(=O)S/C(=C/c3cccn3C)C2=O)cc1	23	·	-8	-2	0	112*
